HNF4A DNA FP = change in binding of human HNF4 alpha to DNA | hit rate 0.3% among 360,000 | AID 1224865 | P41235 | HNF4a-FITC DNA binding, fluorescence polarization, 1 h | activity change, % at 10 µM; in the data active = activity change above about 30%, passing the limit was not always enough
Target sequence (P41235 whole entry, looked up): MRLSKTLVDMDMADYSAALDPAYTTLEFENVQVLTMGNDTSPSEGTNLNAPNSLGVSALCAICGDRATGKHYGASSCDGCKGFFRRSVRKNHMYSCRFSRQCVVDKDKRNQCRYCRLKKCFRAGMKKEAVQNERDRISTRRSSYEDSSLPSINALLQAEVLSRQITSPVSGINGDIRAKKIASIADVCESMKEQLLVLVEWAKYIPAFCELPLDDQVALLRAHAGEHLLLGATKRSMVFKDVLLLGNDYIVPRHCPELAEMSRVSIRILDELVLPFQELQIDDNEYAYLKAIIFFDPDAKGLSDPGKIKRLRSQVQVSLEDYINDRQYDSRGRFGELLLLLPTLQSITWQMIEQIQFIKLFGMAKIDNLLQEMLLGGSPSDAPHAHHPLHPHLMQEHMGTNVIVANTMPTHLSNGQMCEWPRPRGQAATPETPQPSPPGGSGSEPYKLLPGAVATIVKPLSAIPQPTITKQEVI
CSN deneddyl inh = blocks human CSN-mediated cullin deneddylation. Q92905. Purified CSN, SCF-Nedd8-OG deneddylation, fluorescence polarization. inhibition, % at 12.5 µM. hit rate 0.38% among 360,000;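 active = pattern-corrected inhibition above about 35%, with an unprinted fluorescence ratio check between 0.5 and 1.5, limit read from the data, passing the limit was not always enough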;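 note: 0% = enzyme with substrate and 100% = substrate without enzyme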
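Assay system: purified human Csn5 enzyme expressed in HEK293T cells; Input: 0.24 nM Csn5 enzyme, final concentration; Reagent: 10 nM SCFSkp2-Nedd8OG; Compound dosing: 12.5 µM single point; Times: reaction 90 min, room temperature; Technique: fluorescence polarization readout.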
Myeloid diff 2 = promotes myeloid progenitor differentiation. calls only at 10 µM. ER-HoxA9 myeloid progenitors, lysozyme-GFP differentiation, flow cytometry. hit rate 1% among 360,000. AID 624256;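 active = normalized GFP-positive differentiation at or above the plate's own cutoff, the solvent-only control mean plus 3 SD; inconclusive = no clear call, values can overlap the other calls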;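 note: cells exposed to compound for four days before flow analysis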
Granule exo inh = blocks lytic granule exocytosis. TALL-104 LAMP-1 surface exposure, flow cytometry; cells stimulated with thapsigargin and PMA. inhibition, % at 10 µM. hit rate 0.66% among 360,000. AID 651702;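 active = inhibition above about 55%, limit read from the data; inconclusive = no clear call, values can overlap the other calls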
* = called active by the depositor; i = inactive; ? = inconclusive; . = no result given; + = active, no number. Sampled rows, rich in hits. Any-hit rate of the full collection: about 2.2%.

SMILES	HNF4A DNA FP	CSN deneddyl inh	Myeloid diff 2	Granule exo inh
Nc1sc(-c2ccccc2)cc1C(=O)NCCc1ccc(Cl)cc1	56*	9	i	26
O=C(O)Cc1sc(-c2ccccc2)nc1-c1ccccc1	4	5	i	1
Cc1ccc2nc(C)cc(Nc3ccc([N+](=O)[O-])cc3)c2c1	5	4	?	83*
COc1ccc(-n2nc3c(c2NC(=O)CCl)CSC3)cc1	1	2	?	-2
Nc1cccc(C(=O)OCC(=O)Nc2cccc3c2C(=O)c2ccccc2C3=O)c1	-61	-26	i	0
N#C/C=C1/NC(=O)c2ccccc2S1	4	-2	+	6
Cc1ccc(OCCNC(=O)CNC(=O)c2ccc(Cl)c([N+](=O)[O-])c2)cc1	1	2	i	6
Cc1ccc(S(=O)(=O)N(C(=N)N)c2nc(N(C)C)nc(N(C)C)n2)cc1	1	4	i	-3
Oc1ccccc1/C=N/Nc1cccc2cccnc12	2	-5	+	7
N#Cc1c(-c2cccc(Br)c2)cc(-c2ccco2)[nH]c1=O	-9	36*	i	6
CCC(C)[C@H](NC(=O)c1cc2cc(Cl)ccc2n1C)C(=O)N1CCC[C@H]1C(=O)O (some centres undefined)	3	5	i	-6
c1ccc(Nc2ccc3c4c(cccc24)CC3)cc1	96	-69	+	2
CCOC(=O)C1=C(COC(=O)CSc2ccc(C)cc2C)NC(=O)NC1C (centres undefined)	1	3	i	9
O=C1c2ccc3c4c(ccc(c24)C(=O)N1NC(=O)C(F)(F)F)CC3	-10	1	i	-3
O=c1c(-c2nc3ccccc3s2)cccn1Cc1ccccc1	1	-6	+	-1
Cc1cc(/C=C2/C(=N)N3C(c4ccccc4)=CSC3=NC2=O)c(C)n1-c1ccc(Cl)cc1	3	-1	i	60*
CCOc1ccc(NC(=O)CN(C)C(=O)c2ccc3c(c2)S(=O)(=O)N=C2CCCCCN23)cc1OCC	3	-1	i	5
Cc1ccc(N)c(C(=O)CCCCC(=O)O)c1	-1	-2	+	-2
CCN(CC)c1ccc(/C=C2/SC(=O)N(C(C)C)C2=O)o1	-4	2	+	78*
Cc1cccc(N/N=C/c2ccc(O)c(O)c2O)c1	0	0	i	-2
Cc1cccc(NC(=O)c2ncn3c2C(=O)N(C)CC3)c1	-1	-3	i	-5
CC(=O)OCC1OC(n2c(S)c(C#N)c(-c3ccccc3)c(C#N)c2=O)C(OC(C)=O)C(OC(C)=O)C1OC(C)=O (centres undefined)	-3	5	.	-12
Cc1cc(OCC(=O)OCC(=O)N(C)C2CCS(=O)(=O)C2)ccc1Cl (centres undefined)	-2	-1	i	5
Cc1oc2c(c1C(=O)O)C(=O)c1ccccc1C2=O	-4	1	i	-2
Cc1ccc2oc(C(=O)NCC(c3ccco3)N3CCCC3)c(C)c2c1 (centres undefined)	0	1	+	10
SMILES	HNF4A DNA FP	CSN deneddyl inh	Myeloid diff 2	Granule exo inh
COc1ccc(N(Cc2cc3cccc(C)c3[nH]c2=O)S(=O)(=O)c2ccc(OC)cc2)cc1	2	2	+	15
CN(C)CCN(C(=O)/C=C/c1cccs1)c1nc2c(F)cc(F)cc2s1	3	30	i	65*
COc1ccc2oc(-c3ccc(C)c(NC(=O)CSc4ccc(Cl)cc4)c3)nc2c1	-1	1	+	-2
COc1cccc(CNC(=O)CCCn2ncn3c(cc4occc43)c2=O)c1	5	-6	+	-6
Oc1sc(C=Nc2ccccc2)c2ccccc12	24	28	i	1
O=C(CCNC(=O)c1ccco1)NNC(=O)c1ccc(Br)cc1	3	1	+	-2
O=C(CNS(=O)(=O)c1ccccc1)OCC(=O)c1c[nH]c2ccccc12	0	2	+	-1
O=C1c2cccc3cccc(c23)C(=O)C1(O)O	-3	104	i	71*
CCc1ccc(/C=N/NC(=O)c2nnn(-c3nonc3N)c2C(C)C)cc1	0	-3	i	2
COc1c2ccc(C(=O)NCCCCc3ccccc3)cc2nn1C	-6	1	+	3
CC(C)(CN1CCN(c2ccccc2)CC1)NS(=O)(=O)c1ccccc1	0	0	i	-2
